Laboratory results as given in ChEMBL document CHEMBL1135421, “2-(Anilinomethyl)imidazolines as alpha1 adrenergic receptor agonists: the discovery of alpha1a subtype selective 2'-alkylsulfonyl-substituted analogues” (J Med Chem, 2002).
Values joined by “and” are separate entries in the source; they are usually repeats but may differ in a detail not shown here. Equal entries are not always repeated.

Key:
[1] = biological target: T1, Alpha-1D adrenergic receptor (Homo sapiens, UniProt P25100); experiment: Agonist potency at Alpha-1D adrenergic receptor assayed in rat-1 fibroblasts expressing human Alpha-1D adrenergic receptor; format: functional
T1 sequence (P25100 whole entry): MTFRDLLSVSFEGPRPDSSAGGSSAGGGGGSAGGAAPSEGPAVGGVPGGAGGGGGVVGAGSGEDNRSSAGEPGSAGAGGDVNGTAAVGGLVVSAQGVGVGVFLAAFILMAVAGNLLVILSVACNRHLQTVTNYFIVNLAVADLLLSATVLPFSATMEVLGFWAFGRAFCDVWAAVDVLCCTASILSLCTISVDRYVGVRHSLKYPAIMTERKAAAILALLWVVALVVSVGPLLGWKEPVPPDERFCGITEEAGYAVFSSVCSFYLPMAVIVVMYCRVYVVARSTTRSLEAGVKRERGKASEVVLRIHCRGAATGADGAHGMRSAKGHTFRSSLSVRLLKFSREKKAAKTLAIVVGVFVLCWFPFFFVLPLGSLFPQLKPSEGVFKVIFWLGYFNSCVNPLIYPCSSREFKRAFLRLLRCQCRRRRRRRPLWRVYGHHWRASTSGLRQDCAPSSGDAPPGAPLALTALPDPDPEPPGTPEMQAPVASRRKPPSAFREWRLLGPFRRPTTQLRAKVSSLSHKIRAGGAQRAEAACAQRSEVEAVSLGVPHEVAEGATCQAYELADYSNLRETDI
Outline: (§1)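 Rat-1 fibroblasts expressing human α1a/α1b/α1d, grown in DMEM with 10% heat-inactivated FBS and 0.6 mg/mL G418, plated 6000 cells/well and cultured 48 h at 37 °C. Loaded 2 h at 37 °C with Calcium Green (4 μM), 0.2% pluronic acid and 2.5 mM probenecid in HEPES buffer pH 7.4. FLIPR read at room temperature: 10 s baseline, then 50 s after compound. 11-point curves as % of 40 μM phenylephrine response, top concentration typically 5 μM.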

[2] = biological target: T2, Alpha-1A adrenergic receptor (Homo sapiens, UniProt P35348); experiment: Agonist potency at Alpha-1 adrenergic receptor assayed in rat-1 fibroblasts expressing human Alpha-1 adrenergic receptor; format: functional; outline: as §1
T2 sequence (P35348 whole entry): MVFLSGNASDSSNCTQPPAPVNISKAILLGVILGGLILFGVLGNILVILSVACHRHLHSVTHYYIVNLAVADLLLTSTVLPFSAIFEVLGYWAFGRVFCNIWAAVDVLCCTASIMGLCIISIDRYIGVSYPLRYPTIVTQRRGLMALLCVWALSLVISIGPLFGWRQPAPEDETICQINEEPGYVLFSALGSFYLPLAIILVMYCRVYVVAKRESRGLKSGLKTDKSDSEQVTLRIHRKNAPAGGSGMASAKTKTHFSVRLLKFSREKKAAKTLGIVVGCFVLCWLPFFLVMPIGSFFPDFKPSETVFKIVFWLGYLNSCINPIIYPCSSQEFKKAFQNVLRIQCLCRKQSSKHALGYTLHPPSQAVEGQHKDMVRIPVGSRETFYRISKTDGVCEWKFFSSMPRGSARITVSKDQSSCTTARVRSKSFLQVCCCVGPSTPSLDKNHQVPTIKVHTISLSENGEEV

[3] = biological target: T3, Alpha-1B adrenergic receptor (Homo sapiens, UniProt P35368); experiment: Agonist potency at Alpha-1B adrenergic receptor expressed in rat-1 fibroblasts; format: functional
T3 sequence (P35368 whole entry): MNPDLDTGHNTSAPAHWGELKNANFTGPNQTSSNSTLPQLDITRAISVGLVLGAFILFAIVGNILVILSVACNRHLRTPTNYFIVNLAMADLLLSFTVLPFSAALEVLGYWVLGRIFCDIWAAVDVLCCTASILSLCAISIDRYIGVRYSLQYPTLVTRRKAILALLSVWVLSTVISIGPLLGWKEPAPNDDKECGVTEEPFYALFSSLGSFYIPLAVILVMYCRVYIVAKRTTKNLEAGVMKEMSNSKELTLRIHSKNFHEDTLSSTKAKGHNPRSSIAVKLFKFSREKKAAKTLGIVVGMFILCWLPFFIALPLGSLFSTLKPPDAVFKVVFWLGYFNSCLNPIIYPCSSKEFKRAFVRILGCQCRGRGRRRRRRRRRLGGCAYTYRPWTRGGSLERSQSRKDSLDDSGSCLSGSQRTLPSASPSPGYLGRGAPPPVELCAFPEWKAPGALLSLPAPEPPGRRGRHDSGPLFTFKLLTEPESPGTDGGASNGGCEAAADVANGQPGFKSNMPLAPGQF

[4] = biological target: T4, Alpha-2A adrenergic receptor (Homo sapiens, UniProt P08913); experiment: Affinity to human Alpha-2A adrenergic receptor determined by radioligand binding techniques from chinese hamster ovary (CHO) cells; format: cell-based
T4 sequence (P08913 whole entry): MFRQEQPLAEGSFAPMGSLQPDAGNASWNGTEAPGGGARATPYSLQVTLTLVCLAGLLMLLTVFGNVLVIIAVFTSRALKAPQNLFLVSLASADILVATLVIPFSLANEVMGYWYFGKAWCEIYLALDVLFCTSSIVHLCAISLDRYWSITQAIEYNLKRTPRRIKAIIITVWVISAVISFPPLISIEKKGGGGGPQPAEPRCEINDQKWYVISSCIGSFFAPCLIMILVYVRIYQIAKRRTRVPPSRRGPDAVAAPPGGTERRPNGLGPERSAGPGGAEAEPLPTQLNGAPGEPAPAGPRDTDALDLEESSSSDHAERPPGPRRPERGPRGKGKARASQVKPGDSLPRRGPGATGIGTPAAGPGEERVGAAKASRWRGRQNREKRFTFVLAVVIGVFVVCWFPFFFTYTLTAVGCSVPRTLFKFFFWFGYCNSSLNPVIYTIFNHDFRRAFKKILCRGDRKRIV

[5] = biological target: T5, Alpha-2A adrenergic receptor (Homo sapiens) (UniProt P08913); experiment: Efficacy as percentage of the maximal effect observed for nonselective agonist UK-14304 in CHO cells expressing human Alpha-2A adrenergic receptor; format: functional, cell-based
T5 sequence (whole entry): T4 sequence (P08913 whole entry)

[6] = biological target: T4, Alpha-2A adrenergic receptor; experiment: Agonist potency at Alpha-2A stably expressed in CHO cells.; format: functional, cell-based
[7] = biological target: T6, Alpha-2C adrenergic receptor (Homo sapiens, UniProt P18825); experiment: Agonist potency at Alpha-2C adrenergic receptor assayed in CHO cells expressing human Alpha-2C adrenergic receptor; format: functional, cell-based
T6 sequence (P18825 whole entry): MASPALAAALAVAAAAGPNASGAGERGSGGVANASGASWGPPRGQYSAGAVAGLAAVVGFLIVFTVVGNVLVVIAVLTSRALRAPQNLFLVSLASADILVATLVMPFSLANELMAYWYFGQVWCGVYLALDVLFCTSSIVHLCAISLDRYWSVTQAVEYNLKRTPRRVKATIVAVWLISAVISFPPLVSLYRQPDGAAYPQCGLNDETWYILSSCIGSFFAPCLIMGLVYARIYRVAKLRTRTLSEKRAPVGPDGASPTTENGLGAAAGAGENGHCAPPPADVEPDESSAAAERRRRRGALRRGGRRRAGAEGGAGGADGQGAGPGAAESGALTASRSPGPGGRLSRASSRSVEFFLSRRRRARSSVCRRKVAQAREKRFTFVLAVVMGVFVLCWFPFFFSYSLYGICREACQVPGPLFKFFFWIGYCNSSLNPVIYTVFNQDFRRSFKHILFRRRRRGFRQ

EC50 [6]	EC50 [7]	SMILES	EC50 [1]	EC50 [2]	EC50 [3]	Ki [4]	Max [5]
		CC(C)S(=O)(=O)c1ccccc1NCC1=NCCN1	> 5.01 µM	1.95 µM	> 10 µM	2.95 µM	
> 10 µM	1.12 µM	Cc1ccc(S(C)(=O)=O)c(NCC2=NCCN2)c1	> 2 µM	0.00195 µM	0.141 µM	3.89 µM	24%
> 10 µM	2 µM	CS(=O)(=O)c1ccc(F)cc1NCC1=NCCN1	> 100 µM	0.0166 µM	> 100 µM	4.47 µM	18%
0.0251 µM	0.00562 µM	CSc1ccc(F)cc1NCC1=NCCN1	0.0219 µM	0.00229 µM	0.00186 µM	0.0182 µM	96%
		CCCS(=O)(=O)c1ccccc1NCC1=NCCN1					23%
0.316 µM	0.1 µM	CSc1cc(F)ccc1NCC1=NCCN1	0.00912 µM	0.00776 µM	0.00603 µM	0.0589 µM	47%
		CCS(=O)(=O)c1ccccc1NCC1=NCCN1	> 100 µM	0.24 µM	> 100 µM	1.32 µM	10%
> 10 µM	3.16 µM	CS(=O)(=O)c1ccccc1NCC1=NCCN1			> 100 µM	5.62 µM	11%
		CSc1c(F)cccc1NCC1=NCCN1	0.0339 µM	0.00776 µM	0.0851 µM	0.166 µM	102%
		C[S+]([O-])c1ccccc1NCC1=NCCN1 (stereo unspecified)			> 100 µM	0.977 µM	21%
		CSc1ccccc1NCC1=NCCN1				0.0479 µM	76%
0.447 µM and 0.2 µM		COc1ccc(SC)c(NCC2=NCCN2)c1	0.00501 µM	0.00158 µM	0.00363 µM	0.219 µM	52%
> 10 µM	> 10 µM	CS(=O)(=O)c1ccc(C(F)(F)F)cc1NCC1=NCCN1	> 100 µM	1.1 µM	> 100 µM	> 7.94 µM	33%
		CC(C)Sc1ccccc1NCC1=NCCN1	> 5.01 µM	0.00501 µM	0.0617 µM	0.0813 µM	64%
> 10 µM	0.447 µM	CS(=O)(=O)c1cccc(F)c1NCC1=NCCN1	> 100 µM	0.0417 µM	> 100 µM	0.871 µM	38%
		CS(=O)(=O)c1c(F)cccc1NCC1=NCCN1	> 100 µM	0.024 µM	> 100 µM	> 7.94 µM	64%
		CS(=O)(=O)c1cc(F)ccc1NCC1=NCCN1			> 100 µM	0.398 µM	19%

SMILES	EC50 [6]	EC50 [7]	EC50 [1]	EC50 [2]	EC50 [3]	Ki [4]	Max [5]
CSc1ccc(Cl)cc1NCC1=NCCN1	0.00631 µM	0.00282 µM	0.00269 µM	0.000437 µM	0.000501 µM	0.0417 µM	93%
CSc1ccc(C)cc1NCC1=NCCN1	0.0251 µM	0.00891 µM	0.000912 µM	0.00011 µM	0.000417 µM	0.0631 µM	87%
CCSc1ccccc1NCC1=NCCN1		0.0282 µM	0.0513 µM	0.00339 µM	0.0138 µM	0.0813 µM	67%
CS(=O)(=O)c1cc(Cl)ccc1NCC1=NCCN1	> 10 µM	> 10 µM	> 100 µM	0.513 µM		5.01 µM	38%
CS(=O)(=O)c1ccc(Cl)cc1NCC1=NCCN1	> 10 µM	0.794 µM	> 100 µM	0.00282 µM	0.0617 µM	> 7.94 µM	42%
CSc1ccc(C(F)(F)F)cc1NCC1=NCCN1	> 10 µM	0.00794 µM	0.0437 µM	0.0105 µM	0.00603 µM	0.2 µM	40%
